Assay outcomes from PubChem.
NSD2 HMT inh: NSD2 (human) methyltransferase inhibition | 0.54% of 310,000 active | inhibition, % at 12.5 µM | NSD2 peptide methylation, AlphaScreen, 120 min | O96028; in the data active = inhibition above about 50%
XiGFP reactiv: reactivates the inactive X chromosome in mouse fibroblasts; activation, % at 7.58 µM; 0.055% of 360,000 active; AID 743238; XiGFP mouse fibroblasts, % GFP-positive cells imaging, 3 d; cells co-treated with 5-aza-dC sensitizer; scaled so ellipticine positive control = 100%;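 active = mean normalized replicate activation at least 10% and every replicate at or above 10%; inconclusive = only one of the two criteria met; inactive = mean below 10% and not all replicates reach 10%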;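 note: 0% = median of on-plate neutral control wells and 100% = ellipticine 6 µM median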
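System: XiGFP fibroblasts, SV40-immortalized. Medium: DMEM plus 5-aza-dC sensitizer. Doses: single point. Timing: 3 d treatment, 15 min room-temperature fixation. Control set: ellipticine 6 µM.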
CASP6 VEID inh: caspase-6 (human) enzyme inhibition; P55212; purified caspase-6, Z-VEID-R110 cleavage fluorescence; inhibition, % at 12.5 µM; 0.53% of 350,000 active;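 active = mean inhibition across replicates at least about 35%, with every replicate also reaching that limit, limit read from the data; inconclusive = only one of the two criteria met; inactive = neither criterion met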;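 note: 0% = median of neutral control wells and 100% = no fluorescence left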
Target sequence (P55212 24-179 limits assumed): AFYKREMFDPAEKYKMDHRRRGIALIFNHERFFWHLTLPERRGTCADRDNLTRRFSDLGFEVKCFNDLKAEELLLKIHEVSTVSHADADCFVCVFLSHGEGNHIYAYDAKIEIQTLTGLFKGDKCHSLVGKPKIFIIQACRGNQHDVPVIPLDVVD
Target sequence (P55212 194-293 limits assumed): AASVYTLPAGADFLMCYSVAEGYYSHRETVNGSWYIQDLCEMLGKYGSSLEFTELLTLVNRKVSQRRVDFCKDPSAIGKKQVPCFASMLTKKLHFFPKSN
esBAF inh: SWI/SNF esBAF complex inhibition; reporter increase, % at 12.5 µM; mouse ES cells, Bmi1-luciferase knock-in reporter, 24 h; 100% = twice the neutral-well signal; 2% of 350,000 active; in the data active = activation above about 40%; inconclusive = no clear call, values can overlap the other calls;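 note: 0% = median of the plate's neutral control wells and 100% = double that signal; a rise in the Bmi1 reporter signal indicates esBAF inhibition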
Wnt act: Wnt/beta-catenin pathway activation. Wnt/beta-catenin reporter cell assay, activator, plate reader. activation, % at 9.35 µM. 1.2% of 300,000 active; in the data active = activation above about 30%, passing the limit was not always enough; inconclusive = no clear call, values can overlap the other calls;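 note: 0% = neutral control wells and 100% = positive control wells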
MITF TRPM1 HTS: increases MITF-driven TRPM1 promoter luciferase signal; SK-MEL-5 TRPM1-promoter luciferase, 24 h; % of positive control, neutral wells = 0; activation, % at 12.5 µM; 0.75% of 300,000 active; AID 588334;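 active = mean activation of at least 80% with every replicate also reaching 80%; inconclusive = mean reaches 80% but some replicate falls short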;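 note: 0% = neutral control wells and 100% = parthenolide positive control wells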
Alpha artifact: AlphaScreen assay artifact in NSD2 counter-screen; AC35, µM (titrated, usually from 10 µM), for inactives: at the highest dose activity change, negative = signal loss; 9.4% of 1,500 active; shares compounds with NSD2 HMT inh; AlphaScreen artifact counterscreen, preloaded methylated H4 peptide; call rule not given here
Starred values were filed as active, the others as inactive; ? = inconclusive; / = not tested or not shown; + = active, no number. Only some compounds are listed: those with a hit (about 3% of all), similar ones and a draw of the others.

SMILES | NSD2 HMT inh | XiGFP reactiv | CASP6 VEID inh | esBAF inh | Wnt act | MITF TRPM1 HTS | Alpha artifact
CCC1=NN2C(=N)/C(=C\c3ccc(SCc4ccco4)o3)C(=O)N=C2S1 | 103* | / | / | / | 1 | 9 | -7%
COc1ccccc1NC(=O)c1ccc(-n2cccn2)nc1 | 118* | / | / | 0 | / | 10 | 2%
CCNC(=O)C[C@@H]1CC[C@@H]2[C@@H](COc3ccc(NC(=O)c4cc(C)on4)cc3C(=O)N2C)O1 | / | 0 | -1 | 3 | / | / | /
N#Cc1ccc(C(=O)OCC(=O)N2CCN(C(=O)c3ccco3)CC2)cc1 | 1 | 0 | 0 | -2 | -2 | -3 | /
O=C(O)c1ccc2cccnc2c1O | 61* | 0 | 4 | -6 | 0 | 0 | -5%
COc1cccc(CNC(=O)CSc2nnc3c(n2)[nH]c2ccccc23)c1 | 56* | 0 | -6 | -2 | -3 | -10 | 3%
N#Cc1cc(-c2ccccc2)cnc1Sc1ccc(Cl)cc1 | 112* | / | / | 14 | -2 | 17 | 7%
O=C(C[C@@H]1C[C@H]2c3cc(NC(=O)NC4CCCC4)ccc3O[C@H]2[C@@H](CO)O1)NCc1ccccn1 | / | 0 | 1 | / | / | / | /
CC(=O)Oc1cccc2c1C(=O)C1CC=CC(OC(C)=O)C1C2=O (configuration not stated) | 69* | 0 | 7 | -4 | 0 | 1 | 8µM*
C=CCOc1ccc(/C=C2\SC(=S)N(NS(=O)(=O)c3ccc(C)cc3)C2=O)cc1 | 55* | 0 | / | -8 | 3 | 0 | -14%
COc1cccc(S(=O)(=O)N2CC[C@@H]3[C@H](CO)Nc4ccc(C#Cc5ccccc5)cc4[C@@H]32)c1 | / | 0 | 3 | -6 | / | / | /
O=C(OCc1ccc(Cl)c(Cl)c1)c1cccnc1Cl | 107* | 0 | -7 | 7 | 1 | 13 | -6%
CO[C@H]1CN(C)C(=O)c2ccc(NS(=O)(=O)c3ccccc3)cc2OC[C@@H](C)N(C)C[C@@H]1C | / | 0 | / | -1 | / | / | /
CCC(=O)Nc1ccc2c(c1)C(=O)N(C)C[C@@H](OC)[C@H](C)CN(C(=O)COC)[C@@H](C)CO2 | / | 1 | 0 | 9 | / | / | /
Cc1cc(OCCn2nc(C(=O)O)c3ccccc3c2=O)ccc1C(C)C | 90* | 0 | 4 | 0 | 1 | 3 | -3%
O=C(Nc1nc(-c2ccccn2)cs1)C1COc2ccccc2O1 (configuration not stated) | / | 0 | 0 | 9 | 1 | -15 | /
COc1ccc(OCC(=O)N/N=C(\C)c2cccs2)cc1 | -1 | 0 | -3 | / | -3 | 2 | /
O=C(CN1CCOCC1)N/N=C/c1cc2ccccc2nc1Cl | 4 | / | / | / | / | 18 | /
COc1ccc2c3c(n(C)c2c1)[C@@H](CO)N(C)CC31CCN(C(=O)Nc2c(C)noc2C)CC1 | / | 1 | -1 | / | / | / | /
CCOc1ccc(N(CC(=O)Nc2cc(C)cc(C)c2)S(C)(=O)=O)cc1 | -3 | 0 | 2 | ? | 16 | 43 | /
ClC1(Cl)CC1CSc1nc2ccccc2[nH]1 (configuration not stated) | -6 | 0 | -28 | / | 9 | 66 | /
CCN(CC)CCNc1ncnc2c1sc1nc(N3CCCC3)c3c(c12)CC(C)(C)OC3 | 80* | 0 | 1 | / | -1 | -44 | -15%
O=C(COc1ccccc1O)NCCN1CCOCC1 | 52* | 0 | 2 | -7 | 0 | -7 | 2%
COc1ccc2c3c(n(C)c2c1)[C@@H](CO)N(C(=O)CN(C)C)CC31CN(Cc2cccnc2)C1 | / | 1 | / | / | / | / | /
O=C(c1cc(COc2ccc(F)cc2Cl)on1)N1CCCCCCC1 | -4 | 0 | 1 | 25 | 5 | 30 | /
SMILES | NSD2 HMT inh | XiGFP reactiv | CASP6 VEID inh | esBAF inh | Wnt act | MITF TRPM1 HTS | Alpha artifact
COc1ccc(NC2CCCN(C(=O)c3ccccc3N3CCOCC3)C2)cc1OC (configuration not stated) | 72* | 0 | 4 | -4 | -2 | -1 | 1%
COCc1nc2ccccc2n1Cc1ccccc1 | -1 | / | / | 22 | / | 16 | /
Cc1cc(C(=O)Nc2cccc3c2O[C@H](CN(C)C(=O)NC2CCCCC2)[C@@H](C)CN([C@H](C)CO)C3=O)n(C)n1 | / | 1 | -2 | -7 | / | / | /
Cc1ccc(S(=O)(=O)/N=C2\C=C(NS(=O)(=O)c3ccccc3)C(=O)c3ccccc32)cc1 | 105* | 0 | 24 | -1 | 10 | -27 | 9.9µM*
COC(=O)c1cc(C)nc2c1C(=O)C(=O)C=C2N1CCOCC1 | + | 1 | 83* | -45 | -10 | / | -1%
CCCCCN(C(=O)CCC(=O)OCC(=O)N(C)C1CCCCC1)c1c(N)n(CCCC)c(=O)[nH]c1=O | 2 | 0 | -3 | / | 3 | -2 | /
Nc1ncnc(NCc2ccccc2)c1[N+](=O)[O-] | 53* | 0 | 0 | / | -9 | 1 | -1%
CCOC(=O)c1c(C)nc2c(c1-c1ccccc1)C(=O)c1ccccc1-2 | 1 | / | / | -7 | / | 18 | /
O=Nc1ccc(O)c2ncccc12 | 64* | 0 | 31 | -51 | -25 | -39 | 1%
COc1ccc(-c2csc(Nc3ccc(S(=O)(=O)Nc4cc(C)on4)cc3)n2)cc1C | 63* | 0 | 21 | / | 1 | -15 | -2%
CCCc1cc(Nc2ccccc2C)n2ncnc2n1 | 57* | 0 | 0 | -7 | 0 | -7 | -1%
CCN1CCN(CCNC(=O)CCc2c(OC)nc3c(c(C)nn3-c3ccccc3)c2C)CC1 | 4 | / | / | / | / | / | /
COc1cc(CC(=O)NCC2COc3ccccc3O2)cc(OC)c1OC (configuration not stated) | 54* | 0 | -1 | / | -1 | -2 | -3%
COc1ccccc1NC(=S)Nc1cccc2cnccc12 | 82* | 0 | 8 | / | 2 | -15 | -1%
CC1CCCC(NC(=O)COC(=O)c2c[nH]c(=O)[nH]c2=O)C1C (configuration not stated) | 78* | / | / | -9 | -1 | 3 | -6%
CCOC(=O)c1c(C)oc2c1c(C=NCCC(=O)O)c(O)c1ccccc12 | 164* | 0 | 31 | -2 | -1 | -21 | 0%
C[C@@H]1CN([C@@H](C)CO)C(=O)c2cc(-c3cccc(C#N)c3)cnc2O[C@@H]1CN(C)C(=O)c1cnccn1 | / | 0 | -2 | -6 | / | / | /
CCc1nnc(N/N=C/c2cc(Br)c(O)cc2O)n1N | 0 | 0 | 34 | -6 | -1 | -9 | /
C[C@@H]1CN([C@@H](C)CO)C(=O)Cc2cc(NC(=O)Nc3cccc4ccccc34)ccc2O[C@@H]1CN(C)S(=O)(=O)c1ccccc1 | / | 0 | / | -1 | / | / | /
